In ChEMBL document CHEMBL1153425, “Inhibitory effects of sesquiterpene lactones isolated from Eupatorium chinense L. on IgE-mediated degranulation in rat basophilic leukemia RBL-2H3 cells and passive cutaneous anaphylaxis reaction in mice” (Bioorg Med Chem, 2009) one finds Activity data, which are given here for seven compounds.

The subject of assay [1] is RBL-2H3. The assay is described as follows: Inhibition of DNP/BSA-stimulated JNK1/2 phosphorylation in IgE-sensitized rat RBL2H3 cells after 10 mins by Western blot. Type of assay: functional, cell-based. In a few lines: (§1)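 Compound-treated, IgE-sensitized RBL-2H3 cells are stimulated with DNP-BSA for 10 min and lysed in RIPA buffer with protease and phosphatase inhibitors. Lysate (20 µg protein) is run on SDS-PAGE and blotted to PVDF. Membranes are blocked with 5% milk/TPBS and probed with primary antibodies, then […] secondaries. Detection is by ECL chemiluminescence.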
A general note: In western blotting, separated proteins are transferred to a membrane and probed.

Assay [2] concerns RBL-2H3. The assay is described as follows: Inhibition of DNP/BSA-stimulated ratio of phospho-Akt to total-Akt level in IgE-sensitized rat RBL2H3 cells after 10 mins by Western blot. Type of assay: functional, cell-based. In short, it runs like this:
as §1

For assay [3], the system named is RBL-2H3. The assay is described as follows: Inhibition of DNP/BSA-stimulated intracellular ROS release in IgE-sensitized rat RBL2H3 cells at 10 uM after 30 mins using CM-H2DCF-DA probe by fluorimetry. It counts as functional, cell-based. In short, it runs like this:
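IgE-sensitized RBL-2H3 cells (5×10^4/well) are loaded with 10 µM CM-H2DCF-DA for 30 min at 37 °C and washed with PBS. They are then exposed 30 min to 10 µM compound and stimulated with DNP-BSA (10 µg/ml). DCF fluorescence is read at ex 490/em 530 nm.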

The subject of assay [4] is RBL-2H3. The assay can be described thus: Inhibition of DNP/BSA-stimulated ERK1/2 phosphorylation in IgE-sensitized rat RBL2H3 cells after 10 mins by Western blot. Type of assay: functional, cell-based. In a few lines:
as §1

In assay [5] the test system is Radical scavenging activity. The assay can be described thus: Antioxidant activity assessed as DPPH-radical scavenging activity at 10 uM. It counts as functional.
Assay [6] relates to RBL-2H3. The assay is described as follows: Inhibition of DNP/BSA-stimulated p38MAPK phosphorylation in IgE-sensitized rat RBL2H3 cells after 10 mins by Western blot. Type of assay: functional, cell-based. In short, it runs like this: as §1
Assay [7] relates to RBL-2H3. The assay is described as follows: Inhibition of A-23187-stimulated beta-hexosamonidase release in IgE-sensitized rat RBL2H3 cells at 5 to 10 uM after 30 mins. It counts as functional, cell-based.
Assay [8] concerns RBL-2H3. The assay is described as follows: Inhibition of DNP/BSA-stimulated beta-hexosamonidase release in IgE-sensitized rat RBL2H3 cells at 5 to 10 uM after 30 mins by colorimetry. It counts as functional, cell-based. In short, it runs like this:
(§2)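 RBL-2H3 cells are plated at 5×10^5 cells/ml, cultured 1 h, then sensitized 24 h with mouse anti-DNP IgE (0.45 µg/ml). After washes, cells sit in Siraganian buffer (pH 7.2; 5.6 mM glucose, 1 mM CaCl2, 0.1% BSA) at 37 °C for 10 min. They are pretreated with 5 or 10 µM compound at 37 °C for 30 min, then challenged with DNP-BSA (10 µg/ml) for 10 min. The reaction is stopped on ice and supernatant taken. Read-outs: β-hexosaminidase by 1 mM p-nitrophenyl-N-acetyl-β-D-glucosaminide in citrate pH 4.5, 37 °C 1 h, A405; histamine by n-butanol/chloroform extraction and o-phthalaldehyde fluorescence (ex 360/em 450), expressed as % inhibition relative to positive and negative controls. Values are mean ± SEM, n=10.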

For assay [9], the system named is RBL-2H3. The assay can be described thus: Inhibition of DNP/BSA-stimulated intracellular calcium release in IgE-sensitized rat RBL2H3 cells at 10 uM after 30 mins by fluorimetry. Type of assay: functional, cell-based. In short, it runs like this:
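IgE-sensitized (0.45 µg/ml anti-DNP IgE, 24 h) RBL-2H3 cells at 5×10^4/well are loaded with Fluo-3 AM for 1 h. They are then incubated 30 min in loading buffer containing 10 µM compound. Ca2+ change after DNP-BSA (10 µg/ml) is read by fluorescence plate reader, ex 490/em 530 nm. Values are mean ± SEM, n=32.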
On the technique in general: A change in cytosolic calcium serves as a functional read-out for many receptors and channels.

The subject of assay [10] is RBL-2H3. The assay is described as follows: Inhibition of DNP/BSA-stimulated histamine release in IgE-sensitized rat RBL2H3 cells at 5 to 10 uM after 30 mins by fluorimetry. Type of assay: functional, cell-based. In short, it runs like this:
as §2

The source made the active and inactive calls. The rule behind the calls is not given here.

Take `C=C1C(=O)O[C@H]2/C=C(/C)[C@@H](OC(C)=O)C/C=C(\CO)C[C@@H](OC(=O)C(C)CC)[C@@H]12` (stereo not given in full): the outcome in assay [1], in [3], in [4] and in assay [5] was inactive. Also, the result in assay [2] and in assay [6] was Active.

For `C=C1C(=O)O[C@H]2/C=C(/C)[C@@H](OC(C)=O)C/C=C(\C)C[C@@H](OC(=O)/C(=C/C)CO)[C@@H]12`, the outcome in assay [1], in assay [3], in [4] and in [5] was inactive. For the same compound, the result in assay [2] and in [6] was Active.

As for `C=C1C(=O)O[C@@H]2/C=C(\C)[C@@H](O)C/C=C(\C)C[C@@H](OC(=O)/C(=C\C)CO)[C@@H]12`, the result in assay [1], in [3], in assay [4] and in assay [5] was inactive. Moreover, the outcome in assay [2] and in assay [6] was Active.

On to `C=C1C(=O)O[C@H]2/C=C(/C)[C@H](OC(C)=O)C[C@@H]3O[C@]3(C)C[C@@H](OC(=O)/C(=C/C)CO)[C@@H]12`, for which the result in [1], in assay [3], in assay [4] and in assay [5] was inactive. In addition, the outcome in [2] and in assay [6] was Active.

For `C=C1C(=O)O[C@@H]2/C=C(\C)C[C@H](O)/C=C(\C)C[C@@H](OC(=O)/C(=C\C)CO)[C@@H]12`, the outcome in [1], in assay [3], in assay [4] and in assay [5] was inactive. The result in assay [2], in assay [7], in [8], in [9], in assay [6] and in assay [10] was Active.

With `C=C1C(=O)O[C@@H]2/C=C(\C)[C@@H](O)C/C=C(/C=O)C[C@@H](OC(=O)C(C)CC)[C@@H]12` (stereo not given in full), the result in [1], in assay [3], in [4] and in assay [5] was inactive. Moreover, the result in assay [2], in assay [7], in assay [8], in [9], in [6] and in assay [10] was Active.

As to `C=C1C(=O)O[C@@H]2/C=C(/C)[C@@H](OC(C)=O)C[C@H]3O[C@]3(C)C[C@@H](OC(=O)/C(=C/C)CO)[C@@H]12`, the result in [1], in [3], in [4] and in assay [5] was inactive. The outcome in assay [2] and in [6] was Active.
